Assay results pooled from the literature.
Each line is one published result; the experiments were not run side by side.
CDK5: Cyclin-dependent kinase 5 (CDK5, Homo sapiens, UniProt Q00535)
CDK5 with p25: Cyclin-dependent kinase 5, with p25 (CDK5, Homo sapiens, UniProt Q00535)
CDK5 with p35: Cyclin-dependent kinase 5, with p35 (CDK5, Homo sapiens, UniProt Q00535)

| Compound | target | assay | conditions | quantity | value |
| --- | --- | --- | --- | --- | --- |
| Cc1c(NC(=O)c2cc(C(N)=O)nc3cc(F)ccc23)c(C(F)(F)F)nn1Cc1ccc(C#N)cc1 | CDK5 | cell-free assay, competition with immobilised ligand | 1 µM | remaining binding | 100% |
| N[C@H]1CCN(c2nccc(-c3cnn4ncccc34)n2)C1 | CDK5 | binding | 1 µM | remaining binding | 100% |
| CC(=O)c1c(NS(C)(=O)=O)c2cc(-c3ccc(Cl)cc3)c(-c3ccc(Cl)cc3Cl)nc2n(C)c1=O | CDK5 | cell-free assay, competition with immobilised ligand | 1 µM | remaining binding | 100% |
| CCCOc1ccc(OC)c(F)c1C(=O)c1ccc(C(=O)N[C@@H]2CNC[C@H]2NC(=O)c2ccc3[nH]ncc3c2)cc1 | CDK5 with p25 | enzyme activity, inhibitor | 10 µM | remaining activity | 1% |
| Oc1ccc(-c2nc(-c3ccncc3)c(-c3ccc(F)cc3)[nH]2)cc1 | CDK5 with p25 | cell-free assay | 0.5 µM | remaining signal | 96% |
| CC[C@H](C)[C@H](NC(=O)[C@H](CCC(N)=O)NC(=O)[C@H](CC(C)C)NC(=O)[C@H](CCSC)NC(=O)[C@H](CCCCN)NC(=O)[C@H](CO)NC(=O)[C@H](CO)NC(=O)[C@H](CCSC)NC(=O)[C@H](CC(C)C)NC(=O)[C@H](CC(N)=O)NC(=O)[C@@H](NC(=O)[C@@H](NC(=O)[C@H](CO)NC(=O)[C@H](CC(C)C)NC(=O)[C@H](CS)NC(=O)[C@H](CCCNC(=N)N)NC(=O)[C@H](CC(=O)O)NC(=O)[C@H](Cc1c[nH]c2ccccc12)NC(=O)[C@H](Cc1ccccc1)NC(=O)[C@H](C)NC(=O)[C@H](CCC(=O)O)NC(=O)[C@@H](N)CCCCN)C(C)C)[C@@H](C)CC)C(=O)N[C@@H](CC(N)=O)C(=O)N[C@@H](C)C(=O)O | CDK5 with p25 | enzyme activity, inhibitor, radiometric | 10 µM, 20 min | remaining activity | 87% |
| CNC(=O)c1ccc(Nc2ncc(C(F)(F)F)c(NCc3nccnc3N(C)S(C)(=O)=O)n2)cc1 | CDK5 | cell-free assay, competition with immobilised ligand | 0.1 µM | remaining binding | 81% |
| O=C1Nc2ccc(Cl)cc2C1=Cc1cc(Cl)c(O)c(Cl)c1 | CDK5 with p25 | cell-free assay | 0.5 µM | remaining signal | 82.6% |
| Cc1ccc(C(=O)NCc2ccsc2)cc1C#Cc1cn(C(C)C)c2ncnc(N)c12 | CDK5 with p35 | enzyme activity, inhibitor | 1 µM | activity vs control | 96% |
| CC(C)c1ccc(NC(=O)c2cccs2)c(-c2nc3ccccc3[nH]c2=O)c1 | CDK5 with p25 | enzyme activity, inhibitor | 1 µM | activity vs control | 95% |
| Cc1ccc(NC(=O)c2ccc(C)c(C(F)(F)F)c2)cc1C#Cc1nn(C2CCC(O)CC2)c2ncnc(N)c12 (stereo not drawn) | CDK5 with p25 | cell-free assay | 10 µM | remaining signal | 87% |
| CS(=O)(=O)N1CCCC(NC(=O)[C@H](CCC2CCCCC2)NC(=O)c2ccc(CNC(=O)c3cnc4ccccn34)cc2)C1 (stereo partly drawn) | CDK5 | cell-free assay, competition with immobilised ligand | 0.1 µM | remaining binding | 100% |
| Nc1nc(Nc2ccc(S(N)(=O)=O)cc2)nn1C(=O)c1c(F)cccc1F | CDK5 with p25 | cell-free assay | 0.5 µM | remaining signal | 2.54% |
| N#Cc1ccc(Nc2ccc3[nH]c(=O)[nH]c3c2)c(Cl)c1 | CDK5 | cell-free assay, competition with immobilised ligand | 1 µM | remaining binding | 100% |
| O=C1NC(=O)c2cc(Nc3ccc(F)cc3)c(Nc3ccc(F)cc3)cc21 | CDK5 with p25 | cell-free assay | 0.5 µM | remaining signal | 85.9% |
| Cc1cc(NC(=O)c2cccc3cc(-c4cccc5[nH]nc(N)c45)ccc23)ccc1F | CDK5 with p35 | enzyme activity, inhibitor | 0.1 µM | activity vs control | 103% |
| N#CCCc1ccc2c(c1)-c1[nH]c3ccc([N+](=O)[O-])cc3c1CC(=O)N2 | CDK5 with p25 | cell-free assay | 0.5 µM | remaining signal | 5.79% |
| CO[C@@H](C)c1c(Nc2ccc([C@@H](N(C)C(=O)C3CCS(=O)(=O)CC3)C(F)(F)F)cc2)cnc2cc(Cl)nn12 | CDK5 | cell-free assay, competition with immobilised ligand | 1 µM | remaining binding | 99% |
